What all share (format): functional
For experiment [1], the system named is Plasmodium berghei. The experiment can be described thus: Antimalarial activity in Plasmodium berghei infected mice (Mus musculus) after 160 mg/kg subcutaneous dose. In short, it runs like this: (§1)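 […] in mice infected with a normal drug-sensitive P. berghei strain. Compound dissolved or suspended in sesame or peanut oil, given as a single subcutaneous dose 72 h postinfection.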

The test system of experiment [2] is Plasmodium berghei. Put plainly: Antimalarial activity in Plasmodium berghei infected mice (Mus musculus) after 640 mg/kg subcutaneous dose. The method, boiled down: as §1
For experiment [3], the system named is Plasmodium berghei. Put plainly: (§2) Antimalarial activity in Plasmodium berghei infected mice (Mus musculus) after 40 mg/kg subcutaneous dose. The method, boiled down:
(§3)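 Normal drug-sensitive P. berghei strain in mice. Compound dissolved or suspended in sesame or peanut oil, given parenterally as a single subcutaneous dose 72 h postinfection.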

Experiment [4] relates to Plasmodium berghei. The experiment can be described thus: (§4) Antimalarial activity in Plasmodium berghei infected mice (Mus musculus) after 20 mg/kg subcutaneous dose. The method, boiled down:
as §1

The test system of experiment [5] is Plasmodium berghei. Put plainly: (§5) Antimalarial activity in Plasmodium berghei infected mice (Mus musculus) after 80 mg/kg subcutaneous dose. The method, boiled down: as §1
Experiment [6] concerns Plasmodium berghei. The description is as §2. The method, boiled down: as §1
This is another data set of the same source.

The subject of experiment [7] is Plasmodium berghei. The experiment can be described thus: Antimalarial activity in Plasmodium berghei infected mice (Mus musculus) after subcutaneous 160 mg/kg dose. In short, it runs like this:
as §3

Experiment [8] relates to Plasmodium berghei. Put plainly: Antimalarial activity in Plasmodium berghei infected mice (Mus musculus) after subcutaneous 640 mg/kg dose. In short, it runs like this: as §3
Experiment [9] has as its system Plasmodium berghei. The experiment can be described thus: Antimalarial activity in Plasmodium berghei infected mice (Mus musculus) after subcutaneous 320 mg/kg dose. In short, it runs like this:
as §3

The subject of experiment [10] is Plasmodium berghei. Described as §5. In short, it runs like this:
as §3
This is another data set of the same source.

Experiment [11] deals with Plasmodium berghei. Described as §4. The method, boiled down:
as §3
This is another data set of the same source.

In experiment [12] the test system is Plasmodium berghei. The experiment can be described thus: (§6) Antimalarial activity in Plasmodium berghei infected mice (Mus musculus) after 5 mg/kg subcutaneous dose. The method, boiled down: as §3
The test system of experiment [13] is Plasmodium berghei. The experiment is described as §6. The method, boiled down: as §1
The source holds these as a separate data set.

In experiment [14] the test system is Plasmodium berghei. Put plainly: (§7) Antimalarial activity in Plasmodium berghei infected mice (Mus musculus) after 10 mg/kg subcutaneous dose. In short, it runs like this:
as §3

Experiment [15] has as its system Plasmodium berghei. The experiment is described as §7. The method, boiled down: as §1
The source holds these as a separate data set.

Consider `CN(C)CCC/N=C1\CC(c2ccc(Cl)cc2Cl)Cc2nc3cc(Cl)ccc3c(O)c21` (centres undefined), for which the “Delta mean survival time” value with Plasmodium berghei [1] is recorded as 13.8; in the experiment on Plasmodium berghei [4] it was 2.8; in the experiment with Plasmodium berghei [5] it was 12; in the experiment with Plasmodium berghei [6], 6.3. Besides, the “No. of toxic deaths” value in the experiment with Plasmodium berghei [2] was found to be 2. In addition, the “No. of cured mice” value in the experiment on Plasmodium berghei [3] came to 1; with Plasmodium berghei [7], 4; with Plasmodium berghei [8], 3; in the experiment with Plasmodium berghei [9], 5.

As to `CN(C)CCC/N=C1\CC(c2ccc(Cl)cc2Cl)Cc2nc3ccc(Cl)cc3c(O)c21` (centres undefined), the “No. of cured mice” value amounted to 5 with Plasmodium berghei [10]; 5 with Plasmodium berghei [11]; 1 with Plasmodium berghei [12]; 5 with Plasmodium berghei [3]; 3 in the experiment with Plasmodium berghei [14]; 5 in the experiment with Plasmodium berghei [7]. Further, the “No. of cured mice” value in the experiment with Plasmodium berghei [8] and with Plasmodium berghei [9] was 5 throughout. Moreover, the “Delta mean survival time” value in the experiment with Plasmodium berghei [13] amounted to 7.4; in the experiment with Plasmodium berghei [15] it was 13.6.

(Values after ChEMBL document CHEMBL1126276, “Synthesis and antimalarial properties of 1-imino derivatives of 7-chloro-3-substituted-3,4-dihydro-1,9(2H,10H)-acridinediones and related structures” (J Med Chem, 1992).)
